# Sampled rows, rich in hits. Any-hit rate of the full collection: about 2.3%.
# TRPC6 inh: inhibitors of mouse TRPC6 channel; Q61143; AID 2553; B-score at 10 µM; HEK293-TRPC6, membrane potential dye, ACh-evoked depolarization; active compounds read low; 310,000 tested, 1.1% active;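 active = B-score under library mean minus 3 SD, initial fluorescence not abnormally high, positive integrated signal ratio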;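 also: B-score derived from integrated fluorescence ratio over the kinetic read; more negative B-score means stronger inhibition of depolarization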
# TRPC4 agonist: opens the mouse TRPC4 cation channel. Q9QUQ5. HEK293 TRPC4beta/mu-opioid, Fluo4 calcium fluorescence; active compounds read high. B-score at 10 µM. 310,000 tested, 0.49% active. AID 2237;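 active = B-score above 5 SD of library B-scores, and initial fluorescence ratio not above library mean plus 5 SD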;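 also: positive B-score marks a calcium rise read as TRPC4 activation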
# Target sequence (Q9QUQ5 whole entry, looked up): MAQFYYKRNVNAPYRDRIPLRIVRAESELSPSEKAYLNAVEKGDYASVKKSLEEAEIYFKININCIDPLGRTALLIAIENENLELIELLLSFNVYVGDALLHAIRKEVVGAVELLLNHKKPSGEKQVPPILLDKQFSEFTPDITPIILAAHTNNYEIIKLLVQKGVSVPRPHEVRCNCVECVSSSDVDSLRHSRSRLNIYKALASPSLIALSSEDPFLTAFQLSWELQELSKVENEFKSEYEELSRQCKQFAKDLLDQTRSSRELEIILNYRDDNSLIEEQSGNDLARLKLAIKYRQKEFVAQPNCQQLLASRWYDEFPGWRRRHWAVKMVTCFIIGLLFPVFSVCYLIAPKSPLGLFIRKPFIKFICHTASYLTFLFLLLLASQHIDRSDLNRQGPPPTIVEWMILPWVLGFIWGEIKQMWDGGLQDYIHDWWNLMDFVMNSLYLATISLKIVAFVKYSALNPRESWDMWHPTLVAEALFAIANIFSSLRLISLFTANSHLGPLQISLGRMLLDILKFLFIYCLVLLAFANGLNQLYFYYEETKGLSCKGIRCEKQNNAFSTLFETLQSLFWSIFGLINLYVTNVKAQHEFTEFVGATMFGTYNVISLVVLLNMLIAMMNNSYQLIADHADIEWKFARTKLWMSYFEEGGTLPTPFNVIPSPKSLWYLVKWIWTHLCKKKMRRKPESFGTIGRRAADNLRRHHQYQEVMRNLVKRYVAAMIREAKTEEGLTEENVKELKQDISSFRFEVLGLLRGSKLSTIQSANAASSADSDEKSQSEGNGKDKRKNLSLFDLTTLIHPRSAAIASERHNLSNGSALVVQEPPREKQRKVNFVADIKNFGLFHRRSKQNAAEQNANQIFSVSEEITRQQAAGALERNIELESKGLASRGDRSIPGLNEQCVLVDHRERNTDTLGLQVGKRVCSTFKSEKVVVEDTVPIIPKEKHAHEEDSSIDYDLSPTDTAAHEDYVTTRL
#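 Test system: HEK293 cells stably co-expressing mouse TRPC4beta and mu-opioid receptor | Schedule: Fluo4 dye loading 45 min at room temperature, 110 s recording | Measured by: Kinetic Fluo4 calcium fluorescence, 5 s baseline at 1 Hz | Evaluation: B score of integrated ratio | Controls: Buffer (low) and maximal DAMGO (high)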
# TRPC6 activator: mouse TRPC6 channel activation; B-score at 10 µM; HEK293-TRPC6 membrane potential dye fluorescence; active compounds read high; AID 2550; Q61143; 310,000 tested, 0.13% active;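 active = B-score of the integrated fluorescence ratio above library mean plus 3 SD, and starting fluorescence ratio within library mean plus 5 SD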;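 also: higher score means more depolarization so channel activation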
# TRPC4 block: inhibitors of mouse TRPC4 channel. Q9QUQ5. HEK293 TRPC4beta/mu-opioid, DAMGO-evoked Fluo4 calcium flux; active compounds read low. B-score at 10 µM. 300,000 tested, 0.39% active;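 active = B-score over 3 SD under the library average, no early fluorescence shift, positive overall ratio signal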
#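 Assay system: TRPC4beta/mu-opioid receptor HEK293 cell line; compound dosing: single concentration per test compound; detection: Fluo4 Ca2+ flux fluorescence; evaluation: per-well B score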
# TRPC4 PAM: allosterically enhances the mouse TRPC4 cation channel; Q9QUQ5; HEK293 TRPC4beta/mu-opioid, DAMGO EC20, Fluo-4 Ca2+ flux; active compounds read high; B-score at 10 µM; 310,000 tested, 0.42% active;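 active = B-score of calcium response area above 5 SD of library B-scores, with initial fluorescence ratio within 5 SD of library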;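 also: B-score of integrated fluorescence ratio over time as area under calcium response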
# TRPC4 sel inh 2: mouse TRPC4 off-target activity of TRPC6 inhibitors, second screen; 920 tested, 42% active; inhibition, % at 10 µM; shares compounds with TRPC6 inh; HEK293 TRPC4/MOR, membrane potential dye fluorescence; channel activated by saturating DAMGO dose; AID 2776;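 active = compounds whose fluorescence signal differed from control wells by over 3 SD, either direction, in both duplicate plates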
# TRPC4 spec: mouse TRPC4 off-target activity of TRPC6 inhibitors; shares compounds with TRPC6 inh; HEK293 TRPC4/mu-opioid, membrane potential fluorescence; 920 tested, 61% active; AID 2777; activity change, negative = inhibition, % at 10 µM;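 active = rise or fall in signal beyond 3 SD of buffer-only wells in both replicate plates, either sign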;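 also: integrated kinetic ratio of fluorescence range over baseline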
# HEK293 MPD ctr 2-1: second check of TRPC6 inhibitor effects in parental HEK293 cells. shares compounds with TRPC6 inh. parental HEK293 membrane potential dye fluorescence; maximal acetylcholine challenge after compound addition. signal change vs control, % at 10 µM. 920 tested, 31% active. AID 2779;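 active = membrane potential signal moving either way by over 3 SD of the maximum-effect control, in both duplicate plates, meaning non-specific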
# HEK293 MPD ctr-1: checks TRPC6 inhibitor effects in parental HEK293 cells; shares compounds with TRPC6 inh; parental HEK293 membrane potential dye fluorescence; membrane potential signal change, % at 10 µM; 920 tested, 60% active;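 active = membrane potential signal shifting up or down by more than 3 SD of buffer-only wells, on both duplicate plates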
# HEK293 MPD ctr-2: counter-screen for TRPC6 modulators: effect in parental HEK293 cells; 2,400 tested, 51% active; shares compounds with TRPC6 inh; membrane potential signal change, % at 10 µM; membrane potential dye fluorescence;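 active = membrane potential signal moves up or down beyond 5 SD from buffer-only wells, on both duplicate plates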
# HEK293 MPD ctr 2-2: second counter-screen for TRPC6 modulators: effect in parental HEK293 cells; shares compounds with TRPC6 inh; membrane potential dye fluorescence; after compound, maximal acetylcholine stimulation; inhibition, % at 10 µM; 2,400 tested, 14% active;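 active = membrane potential signal drops by more than 5 SD from the mean control signal, in both duplicate plates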;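 also: plate controls were acetylcholine ECmax control wells for no effect and buffer only wells for full effect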
# TRPC4/MOR mod: selectivity of TRPC6 modulators against mouse TRPC4 | percent change from control (negative = decrease, positive = increase), % at 10 µM | AID 488927 | 2,400 tested, 69% active | HEK293 TRPC4/mu-opioid, membrane potential fluorescence | shares compounds with TRPC6 inh;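 active = membrane potential signal moved up or down beyond 5 SD of buffer control wells, in both duplicate plates, actives on both sides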;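 also: plate controls were assay buffer wells for no effect and DAMGO maximal-effect wells for full effect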
# TRPC4/MOR inh 2: second selectivity test of TRPC6 modulators against mouse TRPC4; 2,400 tested, 55% active; inhibition, % at 10 µM; shares compounds with TRPC6 inh; HEK293 TRPC4/mu-opioid, membrane potential dye fluorescence; stimulated with maximal-effect DAMGO;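 active = drop in membrane potential signal beyond 5 SD of the control wells in both duplicate plates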;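 also: TRPC4 counter screen for TRPC6 hits run under conditions tuned for TRPC6 not TRPC4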
# TRPC6 block conf: mouse TRPC6 inhibitor confirmation | shares compounds with TRPC6 inh | 3,300 tested, 43% active | HEK293-TRPC6, membrane potential dye, ACh-evoked depolarization | inhibition, % at 10 µM | AID 488960;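 active = fluorescence ratio falls more than 5 SD below the full-stimulation control mean, in both duplicate runs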;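 also: integrated fluorescence ratio of peak minus minimum over baseline after agonist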
# TRPC6 act conf: confirmation of mouse TRPC6 activators; shares compounds with TRPC6 inh; HEK293-TRPC6 membrane potential dye fluorescence, FDSS; activation, % at 10 µM; 2,800 tested, 11% active; AID 488961;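 active = ratio signal rise beyond 5 SD above unstimulated control wells' mean, seen in both duplicate runs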;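 also: plate controls were buffer EC0 wells for no effect and acetylcholine ECmax response for full effect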
# * marks the source's active call; other numbers are inactive results; i = inactive; / = no result given.
SMILES,TRPC6 inh,TRPC4 agonist,TRPC6 activator,TRPC4 block,TRPC4 PAM,HEK293 MPD ctr-2,HEK293 MPD ctr 2-2,TRPC4/MOR mod,TRPC4/MOR inh 2,TRPC6 block conf,TRPC6 act conf,others
Cc1ccc(C)c(C(=O)Nc2ccncc2)c1,i,i,i,i,i,/,/,/,/,/,/,
Cc1cc(C)cc(N(CC(=O)Nc2ccc(C(F)(F)F)cc2)S(=O)(=O)c2c(C)[nH]c(=O)[nH]c2=O)c1,i,i,i,i,i,/,/,/,/,/,/,
CCOc1cc(N2CCOCC2)c(OCC)cc1NC(=O)CN1C(=O)C2CC=CCC2C1=O (stereo not given),i,i,i,i,i,/,/,/,/,/,/,
CCCCc1ccc(NC2=NCC(=O)N2CCc2ccccc2)cc1,i,i,i,i,i,/,/,/,/,/,/,
Cc1ccc2c(CN3CCN(S(=O)(=O)c4ccc5c(c4)OCCO5)CC3)cc(=O)oc2c1C,-5.61*,i,i,i,i,i,i,i,i,i,i,
O=[N+]([O-])c1ccc(CN2CCOCCOCCN(Cc3ccc([N+](=O)[O-])cc3)CCOCC2)cc1,-5.51*,i,i,i,i,i,i,-11.5%*,74.0%*,46.0%*,i,
CC(=O)C1=C(C)Nc2ncnn2C1c1ccc(Cl)cc1Cl (stereo not given),i,i,i,i,i,/,/,/,/,/,/,
COc1ccc(CCNc2c3ccccc3nc3ccccc23)cc1OC,-6.84*,i,i,i,i,/,/,/,/,i,i,TRPC4 sel inh 2=67.5%*;TRPC4 spec=-23.6%*;HEK293 MPD ctr 2-1=i;HEK293 MPD ctr-1=-411.5%*
COCc1cc(C)nc(SCC[N+](C)(C)CC(=O)Nc2cccc(C)c2)c1C#N,-6.97*,i,i,i,i,/,/,/,/,i,i,TRPC4 sel inh 2=i;TRPC4 spec=-13.1%*;HEK293 MPD ctr 2-1=i;HEK293 MPD ctr-1=-169.5%*
CCOC(=O)c1ccc(NC(=S)NCc2ccco2)cc1,-9.3*,i,i,i,i,/,/,/,/,i,i,TRPC4 sel inh 2=i;TRPC4 spec=i;HEK293 MPD ctr 2-1=i;HEK293 MPD ctr-1=i
COc1ccccc1C1CCN(C(=O)c2ccccc2)CC1,i,i,i,i,i,/,/,/,/,/,/,
CN(C)c1ccc(Nc2nc(N)c3ccccc3n2)cc1,-7.33*,i,i,i,i,-181.5%*,89.5%*,-45.0%*,86.0%*,84.5%*,i,
CC(=O)/C(C(=N)N1CCN(C(c2ccccc2)c2ccccc2)CC1)=C(\C)O,-6.97*,i,i,i,i,/,/,/,/,i,i,TRPC4 sel inh 2=i;TRPC4 spec=i;HEK293 MPD ctr 2-1=i;HEK293 MPD ctr-1=i
CCOC(=O)N1CCC(N2CCN(C3CCCC3)C(CCO)C2)CC1 (stereo not given),-8.15*,i,i,i,i,/,/,/,/,i,i,TRPC4 sel inh 2=i;TRPC4 spec=i;HEK293 MPD ctr 2-1=i;HEK293 MPD ctr-1=i
Cc1oc(S(=O)(=O)N2CCOCC2)cc1C(=O)Nc1ccc(Cl)cc1,i,i,i,i,i,/,/,/,/,/,/,
COc1ccc(-n2c(-c3ccc(Cl)cc3)c[n+]3c2CCc2ccccc2-3)cc1,-5.1*,i,i,i,i,-123.0%*,i,-17.0%*,42.5%*,i,i,
CCCCC1=CC2=C(c3ccco3)C(=O)C(C)(OC(=O)c3ccc(OC)cc3)C(=O)C2=CN1c1ccccc1 (stereo not given),i,i,i,i,i,/,/,/,/,/,/,
CN1CCN(C2=Nc3cc(Cl)ccc3Nc3ccccc32)CC1,-6.89*,i,i,i,i,/,/,/,/,i,i,TRPC4 sel inh 2=i;TRPC4 spec=i;HEK293 MPD ctr 2-1=-2.0%*;HEK293 MPD ctr-1=i
COc1ccc(NC(=S)N(CCN(C)C)C(C)c2ccco2)cc1Cl (stereo not given),i,i,i,i,i,/,/,/,/,/,/,
Cc1ccc(C(OCC(O)CNC(CO)C(O)c2ccc([N+](=O)[O-])cc2)c2ccccc2)cc1 (stereo not given),i,i,i,i,i,/,/,/,/,/,/,
COC(=O)[C@H](CCSC)NC(=O)Nc1cccc(Br)c1,i,i,i,i,i,/,/,/,/,/,/,
Fc1ccc(NC(=S)Nc2ccccc2OC(F)F)cc1Cl,-6.47*,i,i,i,i,i,i,i,35.0%*,i,i,
CCN(CC)CCN(C(=O)Cn1nnc(-c2ccc(C)o2)n1)C(C(=O)NC(C)(C)C)c1cccs1 (stereo not given),i,i,17.9*,i,i,487.5%*,i,112.0%*,32.5%*,i,241.5%*,
CC(CCc1ccccc1)NC(=O)C1CCN(S(=O)(=O)N2CCOCC2)CC1 (stereo not given),i,i,i,i,i,/,/,/,/,/,/,
O=C(c1ccc([N+](=O)[O-])cc1)N(Cc1ccc(Cl)cc1)N1C(=O)CCCC1=O,-16.1*,47*,16.7*,i,i,390.0%*,159.0%*,49.5%*,45.0%*,80.5%*,122.0%*,
COc1cccc(CN2CC(C(=O)NC3CCCCCC3)CCC2=O)c1 (stereo not given),i,i,i,i,i,/,/,/,/,/,/,
CCC(C(=O)NCCc1ccc(OC)cc1OC)n1nc(C)n2c(cc3occc32)c1=O (stereo not given),i,i,i,i,i,/,/,/,/,/,/,
CCOc1ccc(Cl)cc1/C=N/NC(N)=O,i,i,i,i,i,/,/,/,/,/,/,
O=C(Nc1ccccc1N1CCCC1)c1cc2ccccc2o1,i,i,i,i,i,/,/,/,/,/,/,

# Source: PubChem BioAssay (Johns Hopkins Ion Channel Center)
